Results published in ChEMBL document CHEMBL4689842, “EUbOPEN Chemogenomics Library wave 1” (2021).

Legend:
Format in all cases: toxicity, cell-based
Fibroblast [1] = experiment: Multiplex assay against human fibroblast
How it was run: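 Compound was added to live cells that had been stained at seeding with Hoechst33342, BioTracker Green Microtubule Cytoskeleton Dye, MitoTracker Red and Annexin V Alexa Fluor 680, and imaging followed on a CQ1 microscope at 37°C and 5% CO2. CellPathfinder machine-learning gating divided cells into Hoechst high-intensity objects or normal cells, normal cells into healthy, pyknosed or fragmented nuclei, and pyknosed cells into mitotic or apoptotic. Tubulin, mitochondrial-mass and membrane-permeability phenotypes are per cents of healthy-nucleus cells.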

U2OS = experiment: Incucyte cell viability with U2OS; details: human, 10 µM, compound concentration 10 uM; note: filed as whole numbers so only -1 and 0 and 1 occur
Fibroblast [2] = experiment: Incucyte cell viability with human fibroblast; details: 10 µM, compound concentration 10 uM; note: filed as whole numbers so only -1 and 0 and 1 occur
HEK-293T = experiment: Incucyte cell viability with HEK293T; details: human, 10 µM, compound concentration 10 uM; note: filed as whole numbers so only -1 and 0 and 1 occur
[3] = 12 h, 1 µM, compound concentration 1 uM, replicate 1
[4] = 12 h, 1 µM, compound concentration 1 uM, replicate 2
[5] = 12 h, 10 µM, compound concentration 10 uM, replicate 1
[6] = 12 h, 10 µM, compound concentration 10 uM, replicate 2
[7] = 24 h, 1 µM, compound concentration 1 uM, replicate 1
[8] = 24 h, 1 µM, compound concentration 1 uM, replicate 2
[9] = 24 h, 10 µM, compound concentration 10 uM, replicate 1
[10] = 24 h, 10 µM, compound concentration 10 uM, replicate 2
[11] = 48 h, 1 µM, compound concentration 1 uM, replicate 1
[12] = 48 h, 1 µM, compound concentration 1 uM, replicate 2
[13] = 48 h, 10 µM, compound concentration 10 uM, replicate 1
[14] = 48 h, 10 µM, compound concentration 10 uM, replicate 2
[15] = 0 h, replicate number 1, timepoint 0 hours
[16] = 6 h, replicate number 1, timepoint 6 hours
[17] = 12 h, replicate number 1, timepoint 12 hours
[18] = 18 h, replicate number 1, timepoint 18 hours
[19] = 24 h, replicate number 1, timepoint 24 hours
[20] = 12 h, replicate number 2, timepoint 12 hours
[21] = 18 h, replicate number 2, timepoint 18 hours
[22] = 24 h, replicate number 2, timepoint 24 hours

CC(/C=C1\SC(=S)N(CCCC(=O)Nc2ccc(C(=O)O)c(O)c2)C1=O)=C\c1ccccc1
Population Apoptotic (%) (Fibroblast [1]; [3]): 59%
Population Fragmented Nuclei (%) (Fibroblast [1]; [3]): 22%
Population Healthy Nuclei (%) (Fibroblast [1]; [3]): 47%
Population Hoechst High Intensity Objects (%) (Fibroblast [1]; [3]): 11%
Population Membrane Permeable-Phenotype (%) (Fibroblast [1]; [3]): 31%
Population Mitochondria Different-Phenotype (%) (Fibroblast [1]; [3]): 4%
Population Mitotic Cells (%) (Fibroblast [1]; [3]): 40%
Population Normal (%) (Fibroblast [1]; [3]): 88%
Population Pyknosed Nuclei (%) (Fibroblast [1]; [3]): 29%
Population Tubulin-Different-Phenotype (%) (Fibroblast [1]; [3]): 38%
Total Cell Count (Fibroblast [1]; [3]): 167
Population Apoptotic (%) (Fibroblast [1]; [4]): 33%
Population Fragmented Nuclei (%) (Fibroblast [1]; [4]): 10%
Population Healthy Nuclei (%) (Fibroblast [1]; [4]): 81%
Population Hoechst High Intensity Objects (%) (Fibroblast [1]; [4]): 6%
Population Membrane Permeable-Phenotype (%) (Fibroblast [1]; [4]): 7%
Population Mitochondria Different-Phenotype (%) (Fibroblast [1]; [4]): 7%
Population Mitotic Cells (%) (Fibroblast [1]; [4]): 66%
Population Normal (%) (Fibroblast [1]; [4]): 93%
Population Pyknosed Nuclei (%) (Fibroblast [1]; [4]): 7%
Population Tubulin-Different-Phenotype (%) (Fibroblast [1]; [4]): 7%
Total Cell Count (Fibroblast [1]; [4]): 65
Population Apoptotic (%) (Fibroblast [1]; [5]): 62%
Population Fragmented Nuclei (%) (Fibroblast [1]; [5]): 32%
Population Healthy Nuclei (%) (Fibroblast [1]; [5]): 48%
Population Hoechst High Intensity Objects (%) (Fibroblast [1]; [5]): 61%
Population Membrane Permeable-Phenotype (%) (Fibroblast [1]; [5]): 40%
Population Mitochondria Different-Phenotype (%) (Fibroblast [1]; [5]): 9%
Population Mitotic Cells (%) (Fibroblast [1]; [5]): 37%
Population Normal (%) (Fibroblast [1]; [5]): 38%
Population Pyknosed Nuclei (%) (Fibroblast [1]; [5]): 18%
Population Tubulin-Different-Phenotype (%) (Fibroblast [1]; [5]): 54%
Total Cell Count (Fibroblast [1]; [5]): 331
Population Apoptotic (%) (Fibroblast [1]; [6]): 44%
Population Fragmented Nuclei (%) (Fibroblast [1]; [6]): 17%
Population Healthy Nuclei (%) (Fibroblast [1]; [6]): 72%
Population Hoechst High Intensity Objects (%) (Fibroblast [1]; [6]): 7%
Population Membrane Permeable-Phenotype (%) (Fibroblast [1]; [6]): 6%
Population Mitochondria Different-Phenotype (%) (Fibroblast [1]; [6]): 6%
Population Mitotic Cells (%) (Fibroblast [1]; [6]): 55%
Population Normal (%) (Fibroblast [1]; [6]): 92%
Population Pyknosed Nuclei (%) (Fibroblast [1]; [6]): 10%
Population Tubulin-Different-Phenotype (%) (Fibroblast [1]; [6]): 9%
Total Cell Count (Fibroblast [1]; [6]): 88
Population Apoptotic (%) (Fibroblast [1]; [7]): 54%
Population Fragmented Nuclei (%) (Fibroblast [1]; [7]): 23%
Population Healthy Nuclei (%) (Fibroblast [1]; [7]): 50%
Population Hoechst High Intensity Objects (%) (Fibroblast [1]; [7]): 7%
Population Membrane Permeable-Phenotype (%) (Fibroblast [1]; [7]): 29%
Population Mitochondria Different-Phenotype (%) (Fibroblast [1]; [7]): 1%
Population Mitotic Cells (%) (Fibroblast [1]; [7]): 45%
Population Normal (%) (Fibroblast [1]; [7]): 92%
Population Pyknosed Nuclei (%) (Fibroblast [1]; [7]): 25%
Population Tubulin-Different-Phenotype (%) (Fibroblast [1]; [7]): 37%
Total Cell Count (Fibroblast [1]; [7]): 155
Population Fragmented Nuclei (%) (Fibroblast [1]; [8]): 12%
Population Healthy Nuclei (%) (Fibroblast [1]; [8]): 76%
Population Hoechst High Intensity Objects (%) (Fibroblast [1]; [8]): 6%
Population Membrane Permeable-Phenotype (%) (Fibroblast [1]; [8]): 4%
Population Mitochondria Different-Phenotype (%) (Fibroblast [1]; [8]): 10%
Population Normal (%) (Fibroblast [1]; [8]): 93%
Population Pyknosed Nuclei (%) (Fibroblast [1]; [8]): 10%
Population Tubulin-Different-Phenotype (%) (Fibroblast [1]; [8]): 12%
Total Cell Count (Fibroblast [1]; [8]): 64
Population Apoptotic (%) (Fibroblast [1]; [9]): 53%
Population Fragmented Nuclei (%) (Fibroblast [1]; [9]): 32%
Population Healthy Nuclei (%) (Fibroblast [1]; [9]): 45%
Population Hoechst High Intensity Objects (%) (Fibroblast [1]; [9]): 57%
Population Membrane Permeable-Phenotype (%) (Fibroblast [1]; [9]): 44%
Population Mitochondria Different-Phenotype (%) (Fibroblast [1]; [9]): 6%
Population Mitotic Cells (%) (Fibroblast [1]; [9]): 46%
Population Normal (%) (Fibroblast [1]; [9]): 42%
Population Pyknosed Nuclei (%) (Fibroblast [1]; [9]): 22%
Population Tubulin-Different-Phenotype (%) (Fibroblast [1]; [9]): 44%
Total Cell Count (Fibroblast [1]; [9]): 326
Population Apoptotic (%) (Fibroblast [1]; [10]): 44%
Population Fragmented Nuclei (%) (Fibroblast [1]; [10]): 9%
Population Healthy Nuclei (%) (Fibroblast [1]; [10]): 83%
Population Hoechst High Intensity Objects (%) (Fibroblast [1]; [10]): 4%
Population Membrane Permeable-Phenotype (%) (Fibroblast [1]; [10]): 5%
Population Mitochondria Different-Phenotype (%) (Fibroblast [1]; [10]): 14%
Population Mitotic Cells (%) (Fibroblast [1]; [10]): 55%
Population Normal (%) (Fibroblast [1]; [10]): 95%
Population Pyknosed Nuclei (%) (Fibroblast [1]; [10]): 7%
Population Tubulin-Different-Phenotype (%) (Fibroblast [1]; [10]): 14%
Total Cell Count (Fibroblast [1]; [10]): 115
Population Apoptotic (%) (Fibroblast [1]; [11]): 62%
Population Fragmented Nuclei (%) (Fibroblast [1]; [11]): 34%
Population Healthy Nuclei (%) (Fibroblast [1]; [11]): 52%
Population Hoechst High Intensity Objects (%) (Fibroblast [1]; [11]): 14%
Population Membrane Permeable-Phenotype (%) (Fibroblast [1]; [11]): 30%
Population Mitochondria Different-Phenotype (%) (Fibroblast [1]; [11]): 3%
Population Mitotic Cells (%) (Fibroblast [1]; [11]): 37%
Population Normal (%) (Fibroblast [1]; [11]): 85%
Population Pyknosed Nuclei (%) (Fibroblast [1]; [11]): 12%
Population Tubulin-Different-Phenotype (%) (Fibroblast [1]; [11]): 33%
Total Cell Count (Fibroblast [1]; [11]): 146
Population Apoptotic (%) (Fibroblast [1]; [12]): 100%
Population Fragmented Nuclei (%) (Fibroblast [1]; [12]): 15%
Population Healthy Nuclei (%) (Fibroblast [1]; [12]): 81%
Population Hoechst High Intensity Objects (%) (Fibroblast [1]; [12]): 12%
Population Membrane Permeable-Phenotype (%) (Fibroblast [1]; [12]): 18%
Population Mitochondria Different-Phenotype (%) (Fibroblast [1]; [12]): 1%
Population Mitotic Cells (%) (Fibroblast [1]; [12]): 0%
Population Normal (%) (Fibroblast [1]; [12]): 87%
Population Pyknosed Nuclei (%) (Fibroblast [1]; [12]): 2%
Population Tubulin-Different-Phenotype (%) (Fibroblast [1]; [12]): 35%
Total Cell Count (Fibroblast [1]; [12]): 127
Population Apoptotic (%) (Fibroblast [1]; [13]): 69%
Population Fragmented Nuclei (%) (Fibroblast [1]; [13]): 49%
Population Healthy Nuclei (%) (Fibroblast [1]; [13]): 40%
Population Hoechst High Intensity Objects (%) (Fibroblast [1]; [13]): 55%
Population Membrane Permeable-Phenotype (%) (Fibroblast [1]; [13]): 37%
Population Mitochondria Different-Phenotype (%) (Fibroblast [1]; [13]): 13%
Population Mitotic Cells (%) (Fibroblast [1]; [13]): 30%
Population Normal (%) (Fibroblast [1]; [13]): 44%
Population Pyknosed Nuclei (%) (Fibroblast [1]; [13]): 9%
Population Tubulin-Different-Phenotype (%) (Fibroblast [1]; [13]): 54%
Total Cell Count (Fibroblast [1]; [13]): 297
Population Apoptotic (%) (Fibroblast [1]; [14]): 33%
Population Fragmented Nuclei (%) (Fibroblast [1]; [14]): 23%
Population Healthy Nuclei (%) (Fibroblast [1]; [14]): 72%
Population Hoechst High Intensity Objects (%) (Fibroblast [1]; [14]): 12%
Population Membrane Permeable-Phenotype (%) (Fibroblast [1]; [14]): 14%
Population Mitochondria Different-Phenotype (%) (Fibroblast [1]; [14]): 4%
Population Mitotic Cells (%) (Fibroblast [1]; [14]): 66%
Population Normal (%) (Fibroblast [1]; [14]): 87%
Population Pyknosed Nuclei (%) (Fibroblast [1]; [14]): 4%
Population Tubulin-Different-Phenotype (%) (Fibroblast [1]; [14]): 38%
Total Cell Count (Fibroblast [1]; [14]): 74
Growth Rate (U2OS; [15]): 0
Growth Rate (U2OS; [16]): 0
Growth Rate (U2OS; [17]): 1
Growth Rate (U2OS; [18]): 1
Growth Rate (U2OS; [19]): 1
Growth Rate (Fibroblast [2]; [15]): 0
Growth Rate (Fibroblast [2]; 6 h, replicate number 2, timepoint 6 hours): 0
Growth Rate (Fibroblast [2]; [20]): 0
Growth Rate (Fibroblast [2]; [18]): 1
Growth Rate (Fibroblast [2]; [21]): 0
Growth Rate (Fibroblast [2]; [19]): 1
Growth Rate (Fibroblast [2]; [22]): 0
Growth Rate (HEK-293T; [15]): 0
Growth Rate (HEK-293T; [16]): 1
Growth Rate (HEK-293T; [17]): 0
Growth Rate (HEK-293T; [20]): 1
Growth Rate (HEK-293T; [18]): 0
Growth Rate (HEK-293T; [21]): 1
Growth Rate (HEK-293T; [19]): 0
Growth Rate (HEK-293T; [22]): 1
